CHOP inhibitor = blocks CHOP induction under ER stress | CHO-K1 CHOP-promoter luciferase, tunicamycin-induced, 15-18 h | inhibition, % at 10 µM | 3.8% of 220,000 active;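 active = compounds that reduced the stress-induced luciferase reporter signal by more than about 70% of percent inhibition, limit read from the data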
CHOP UPR activ = apoptotic UPR (CHOP) activation | CHO-CHOP luciferase reporter, luminescence; percent of tunicamycin response over DMSO baseline | activation, % at 10 µM | 0.34% of 330,000 active;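 active = at 10 µM dose, activation of 40% or more, normalized to positive control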
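Assay system: CHO cells with stable CHOP pathway luciferase reporter; Buffer or medium: F12 plus 10% serum; Times: 16-18 h cell attachment, then 6 h compound exposure, 37 °C; Signal: luciferase luminescence; Read-out basis: percent activation relative to tunicamycin control; Control set: tunicamycin high control, DMSO low control.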
Bfl-1 A1 inh = inhibitors of the anti-apoptotic protein A1, read as caspase activation. AID 2462. 0.066% of 330,000 active. caspase activation, % (no concentration beside the values). MEF A1-2A-BIM cells, Caspase-Glo 3/7 luminescence, 3 h; percent of clofoctol response, vehicle zero;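 active = over half of replicate activation scores above 10%, or exactly half above 10 with the replicate mean above 10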
UPR XBP1 act = activators of adaptive arm of unfolded protein response (XBP1) | CHO-XBP1 luciferase reporter, IRE1-XBP1 UPR activation, luminescence; percent of tunicamycin response, DMSO as zero | activation, % at 20 µM | 0.33% of 330,000 active | AID 463104;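 active = versus positive control, 20 µM dose yields 30% or more activation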
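Assay system: IRE1-XBP1 luciferase reporter CHO line. Input: 1000 cells/well. Buffer or medium: F12 with 10% serum. Doses: 20 µM, 1% DMSO. Times: overnight seeding at 37 °C, 6 h compound treatment at 37 °C. Technique: Steady-Glo luciferase glow luminescence, 10 min after reagent addition.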
A number is an active result; – = inactive; ? = inconclusive; · = no result shown; ! = repeats disagree. The full list was thinned out, with hits kept by preference.

SMILES | CHOP inhibitor | CHOP UPR activ | Bfl-1 A1 inh | UPR XBP1 act
Cc1ccc(NCc2nnc(SCC(=O)Nc3ncc(C)s3)n2Cc2ccco2)c(C)c1 | 94 | – | – | –
COc1ccc(CNC(=O)C2CCN(C(=O)[C@@H]3Cc4ccccc4CN3)CC2)cc1 | · | – | – | –
O=C1c2ccccc2NC(c2c(Cl)cccc2Cl)N1Cc1ccccc1 (stereo not given) | – | – | – | –
Cc1ccc(C)c(N2CCN(C(=O)Cc3cn(C)c4ccccc34)CC2)c1 | 74 | – | – | –
O=C(CN1C(=O)COc2ccccc21)Nc1ccc(N2CCOCC2)cc1 | · | – | – | –
CCOC(=O)c1c(C)n(-c2ccc(F)cc2)c2ccc(O)cc12 | · | – | – | –
CCOc1nc(CC(C)C)c2c(c1C#N)CC(C)(C)OC2 | 74 | – | – | –
Cc1cc(C(=O)Nc2nc(-c3ccccn3)cs2)ccc1[N+](=O)[O-] | – | – | – | –
CCCC(=O)Nc1nc2ccc3nc(C)sc3c2s1 | 75 | – | – | –
Cc1oc(-c2ccc(Cl)cc2)nc1CN1CCC(C(=O)N2CCc3ccccc3C2)CC1 | 91 | – | – | –
COC1=C(c2ccccc2)C(=O)c2ccccc2C1=O | – | – | – | –
CCOC(=O)c1c(C)oc2c1c(CN1CCN(C(=O)OCC)CC1)c(O)c1ccccc12 | – | – | 20 | –
Cc1cc(Cl)ccc1OC(C)C(=O)Nc1ccccc1N1CCOCC1 (stereo not given) | 74 | – | – | –
Cc1cc(C)c(OCC(=O)Nc2ccc(S(=O)(=O)N3CCCC3)cc2)c(C)c1 | · | – | – | –
Cc1ccc(C)c(Nc2c([N+](=O)[O-])ccc3nonc23)c1 | · | – | – | –
CC(Oc1ccccc1)C(=O)Nc1cc(Cl)ccc1-n1cncn1 (stereo not given) | · | – | – | –
O=C(CCS(=O)(=O)c1ccc(Cl)cc1)Nc1nc(-c2ccncc2)cs1 | · | – | – | –
COc1ccc(/C=C/C(=O)c2cc(Cl)cc(Cl)c2O)c(OC)c1 | 71 | – | – | –
COc1ccc2c(c1)Cc1sc(NC(=O)c3ccccc3)nc1-2 | 84 | – | – | –
C(=N\Nc1nc2ccccc2[nH]1)/c1ccc2ncccc2c1 | – | – | – | –
O=C(COc1ccc(Br)cc1Br)NC(=O)NC1CCCC1 | 87 | – | – | –
Cc1cccc(-c2noc(CN(C(=O)c3ccc4c(c3)OCO4)C(C)C)n2)c1 | – | – | – | –
CSc1nc2ccc3nc(NC(=O)c4ccc(C)cc4)sc3c2s1 | – | – | – | –
CCCCCCCCOC(=O)c1c(CSC(=N)N)n(C)c2cc(Br)c(OC(C)=O)cc12 | 100 | – | – | –
COc1ccc(S(=O)(=O)N2CCN3CCCC3C2)cc1 (stereo not given) | · | – | – | –
SMILES | CHOP inhibitor | CHOP UPR activ | Bfl-1 A1 inh | UPR XBP1 act
C=CCN(c1ccccc1)S(=O)(=O)c1cccc(C(=O)Nc2cccc(C)n2)c1 | · | – | – | –
CCc1noc(C)c1C(=O)OCC(=O)Nc1nc(-c2ccc(F)c(F)c2)cs1 | · | – | – | –
O=C(Nn1c(Cc2ccccc2)nc2ccccc2c1=O)c1c(O)c2cccc3c2n(c1=O)CCC3 | – | – | – | –
CN1/C(=C\C=C(/C#N)C(=O)Nc2ccc(Cl)cc2)C(C)(C)c2ccccc21 | 75 | – | – | –
O=C(Nc1ccccc1N1CCOCC1)c1cccc(Oc2ccccc2)c1 | · | – | – | –
CC1=CC2=NC(=O)/C(=C\c3ccc(-c4ccc(Cl)cc4)o3)C(=N)N2O1 | 93 | · | · | ·
c1ccc(OCCCc2nc(-c3ccncc3)no2)cc1 | 89.6 | – | – | –
Cc1ccc(Cl)cc1NC(=O)COC(=O)C12CC3CC(CC(C3)C1)C2 | 79! | – | – | –
O=C(COc1ccc(Br)cc1Cl)NC(=O)NCc1ccccc1 | 80 | – | – | –
CCOC(=O)c1oc2ccc(S(=O)(=O)n3nc(-c4ccccc4)cc3N)cc2c1C | 85 | – | – | –
Cc1cc2cc(C)c(NCCNC(=O)c3ccccc3)nc2cc1C | 90 | – | – | –
Cc1cc(=O)[nH]c(SCC(=O)N2CCCCC2)n1 | · | – | – | –
CC(/C=N/NC(=O)c1cc(-c2ccc(C)s2)[nH]n1)=C\c1ccccc1 | 96 | – | – | –
COc1ccc(Cn2c(C3CCCCC3)nc3c(c(=O)c4ccccc4n3C)c2=O)cc1 | – | – | – | –
Cc1ccc(-c2cc(C(=O)OCC(=O)Nc3ncc(C(F)(F)F)cc3Cl)c3ccccc3n2)cc1 | 83 | – | – | –
CC1=CC(=O)C(C(C)C)=CC1=NC(=O)c1ccc(C)cc1 | 107 | – | – | –
Cc1nn(CCO)c2nc(-c3cccs3)cc(C(F)(F)F)c12 | 85.2 | – | – | –
Oc1ccccc1-c1nc(NCc2ccco2)c2ccccc2n1 | – | – | – | –
Cc1ccccc1C(=NC(=O)c1ccccc1)c1ccccc1 | 72 | – | – | –
Cc1cc(C)n(-c2nc(N(C)C)nc(N3CCOCC3)n2)n1 | – | – | – | –
CCOC(=O)CCc1c(C)nc(SCCCn2c(=O)[nH]c3ccccc32)c(C#N)c1C | 83 | – | – | –
Cc1ccc(CN2C(=O)N/C(=C\c3ccc(N4CCOCC4)cc3)C2=O)cc1 | 92 | – | – | –
COc1cc(-c2nc3ccc4ccccc4c3c3c2CCC3)ccc1O | 86 | – | – | –
CSc1nsc(N/N=C/c2ccc3c(c2)OCO3)c1C#N | 76 | – | – | –
N#CC1(NC(=O)CN2c3cccc4cccc(c34)S2(=O)=O)CCCCC1 | · | – | – | –
SMILES | CHOP inhibitor | CHOP UPR activ | Bfl-1 A1 inh | UPR XBP1 act
CCOC(=O)c1c(CSC(=N)N)n(-c2ccc(Br)cc2)c2cc(Br)c(OC(C)=O)cc12 | 110 | · | · | ·
CC(=O)N1N=C(c2ccc(C)cc2)OC1c1ccc(C)cc1 (stereo not given) | 75 | – | – | –
COc1ccc(-c2n(CC(=O)OC3CC(C)CCC3C(C)C)c3ccccc3[n+]2C)cc1 (stereo not given) | 87 | · | · | ·
COc1ccc(CNc2cccc3[nH]c(C(F)(F)F)nc23)cc1OC | · | – | – | –
O=c1c2ccccc2nc(COc2ccccc2)n1/N=C/c1cn[nH]c1-c1ccccc1 | 85 | – | ? | –
CCc1ccccc1N1C(=O)C2C3C=CC(CC3)C2C1=O (stereo not given) | · | – | – | –
N#C/C(=C(/O)COC(=O)COc1cccc(Br)c1)c1nc2ccccc2[nH]1 | 75 | – | – | –
Cc1cccc(C)c1NC(=O)COC(=O)CN1C(=O)C2CCCCC2C1=O (stereo not given) | · | – | · | –
COC(=O)c1c(-c2cccc3ccccc23)csc1NC(=O)Cc1ccc(OC)c(OC)c1 | 73 | – | – | –
CS(=O)c1ccccc1-c1nc(-c2cc(C(F)(F)F)cc(C(F)(F)F)c2)no1 (stereo not given) | 82 | – | – | –
Cc1cccc(NC(=O)C2C(c3ccccc3)C2(Cl)Cl)c1 (stereo not given) | 74 | – | – | –
CCOC(=O)C1(CCC(C)C)CC(CSc2nc3ccccc3[nH]2)OC1=O (stereo not given) | 89 | – | – | –
OC(CN1CCOCC1)(c1ccccc1)c1ccccn1 (stereo not given) | · | – | – | –
COc1cc2nc(NC(=O)c3ccco3)sc(=O)c2cc1OC | – | – | – | –
COc1cccc(F)c1C(C[N+](=O)[O-])c1c(N)n(C)c(=O)n(C)c1=O (stereo not given) | – | – | – | –
C=CCn1c(SCCOc2ccccc2)nnc1C(C)NC(=O)c1ccccc1 (stereo not given) | – | – | – | –
CSc1nnc(Cc2sc(-c3ccccc3)nc2-c2ccccc2)o1 | 83 | – | – | –
CCCCCCCc1ccc(-c2ccc(O)cc2)nc1 | 96 | – | – | –

Source: PubChem (several laboratories)
